Legend:
Format in all cases: functional, cell-based
[1] = system: A-375; experiment: Cytotoxicity against human A375 cells after 72 hrs by MTT assay; details: for IC50: A-375, 72 h
How it was run: (§1)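 Cancer lines grown in RPMI 1640 with 10% heat-inactivated FBS, 37 °C, 5% CO2. Cells trypsinized at 80-90% confluence, seeded at 2×10^3/well overnight, then given compounds (DMSO stocks diluted in medium) at various concentrations for 72 h at 37 °C. Controls: 0.1% DMSO negative, adriamycin positive. MTT (5 mg/ml) added for 4 h, formazan dissolved in SDS 12 h, A595 read. IC50 from dose-response curves.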

[2] = system: MCF7; experiment: Cytotoxicity against human MCF7 cells after 72 hrs by MTT assay; details: for IC50: MCF7, 72 h; how it was run: as §1
[3] = system: MGC-803; experiment: Cytotoxicity against human MGC803 cells after 72 hrs by MTT assay; details: for IC50: MGC-803, 72 h; how it was run: as §1
[4] = system: Bcap37; experiment: Cytotoxicity against human Bcap37 cells after 72 hrs by MTT assay; details: for IC50: Bcap37, 72 h; how it was run: as §1
[5] = system: PC-3; experiment: (§2) Cytotoxicity against human PC3 cells after 72 hrs by MTT assay
How it was run: as §1, with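 “Cells” for “Cancer lines grown in RPMI 1640 with 10% heat-inactivated FBS, 37 °C, 5% CO2. Cells”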

[6] = as §2; details: PC-3, 72 h
How it was run: as §1, with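 “Cells” for “Cancer lines grown in RPMI 1640 with 10% heat-inactivated FBS, 37 °C, 5% CO2. Cells”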

| Compound | Activity [1] | IC50 [1] | Activity [2] | IC50 [2] | Activity [3] | IC50 [3] | Activity [4] | IC50 [4] | Activity [5] | IC50 [6] |
| --- | --- | --- | --- | --- | --- | --- | --- | --- | --- | --- |
| C=C(C)[C@@H]1CC[C@]2(C(=O)OCCCCBr)CC[C@]3(C)[C@H](CC[C@@H]4[C@@]5(C)CCC(=O)C(C)(C)[C@@H]5CC[C@]43C)[C@@H]12 | Dose-dependent effect | > 20 µM | Dose-dependent effect | > 20 µM | Dose-dependent effect | > 20 µM | Dose-dependent effect | > 20 µM | Dose-dependent effect | > 20 µM |
| C=C(C)[C@@H]1CC[C@]2(C(=O)OCCCBr)CC[C@]3(C)[C@H](CC[C@@H]4[C@@]5(C)CCC(=O)C(C)(C)[C@@H]5CC[C@]43C)[C@@H]12 | Dose-dependent effect | > 20 µM | Dose-dependent effect | > 20 µM | Dose-dependent effect | > 20 µM | Dose-dependent effect | > 20 µM | Dose-dependent effect | > 20 µM |
| C=C(C)[C@@H]1CC[C@]2(C(=O)OCCCN(CC)CC)CC[C@]3(C)[C@H](CC[C@@H]4[C@@]5(C)CCC(=O)C(C)(C)[C@@H]5CC[C@]43C)[C@@H]12 | Dose-dependent effect | 9.3 µM | Dose-dependent effect | 7.3 µM | Dose-dependent effect | 6.8 µM | Dose-dependent effect | 6.1 µM | Dose-dependent effect | 7 µM |
| C=C(C)[C@@H]1CC[C@]2(C(=O)OCCN3CCN(C(=O)C(CC)CCCC)CC3)CC[C@]3(C)[C@H](CC[C@@H]4[C@@]5(C)CCC(=O)C(C)(C)[C@@H]5CC[C@]43C)[C@@H]12 (stereo partly specified) | Dose-dependent effect | > 20 µM | Dose-dependent effect | 15.4 µM | Dose-dependent effect | 13.4 µM | Dose-dependent effect | 18.7 µM | Dose-dependent effect | > 20 µM |
| C=C(C)[C@@H]1CC[C@]2(C(=O)OCCBr)CC[C@]3(C)[C@H](CC[C@@H]4[C@@]5(C)CCC(=O)C(C)(C)[C@@H]5CC[C@]43C)[C@@H]12 | Dose-dependent effect | > 20 µM | Dose-dependent effect | > 20 µM | Dose-dependent effect | > 20 µM | Dose-dependent effect | > 20 µM | Dose-dependent effect | > 20 µM |
| C=C(C)[C@@H]1CC[C@]2(C(=O)OCCCN3CCCC3)CC[C@]3(C)[C@H](CC[C@@H]4[C@@]5(C)CCC(=O)C(C)(C)[C@@H]5CC[C@]43C)[C@@H]12 | Dose-dependent effect | 8.3 µM | Dose-dependent effect | 8.4 µM | Dose-dependent effect | 7.4 µM | Dose-dependent effect | 9.2 µM | Dose-dependent effect | 7.6 µM |
| C=C(C)[C@@H]1CC[C@]2(C(=O)OCCN3CCN(C(=O)c4c(F)cccc4Cl)CC3)CC[C@]3(C)[C@H](CC[C@@H]4[C@@]5(C)CCC(=O)C(C)(C)[C@@H]5CC[C@]43C)[C@@H]12 | Dose-dependent effect | 8.4 µM | Dose-dependent effect | 8.1 µM | Dose-dependent effect | 5.3 µM | Dose-dependent effect | 7.5 µM | Dose-dependent effect | 9.3 µM |
| C=C(C)[C@@H]1CC[C@]2(C(=O)OCCCN3CCOCC3)CC[C@]3(C)[C@H](CC[C@@H]4[C@@]5(C)CCC(=O)C(C)(C)[C@@H]5CC[C@]43C)[C@@H]12 | Dose-dependent effect | 8.6 µM | Dose-dependent effect | 9.3 µM | Dose-dependent effect | 5.6 µM | Dose-dependent effect | 7.2 µM | Dose-dependent effect | 6.6 µM |
| C=C(C)[C@@H]1CC[C@]2(C(=O)OCCN3CCCC3)CC[C@]3(C)[C@H](CC[C@@H]4[C@@]5(C)CCC(=O)C(C)(C)[C@@H]5CC[C@]43C)[C@@H]12 | Dose-dependent effect | 9.7 µM | Dose-dependent effect | 9.4 µM | Dose-dependent effect | 10.8 µM | Dose-dependent effect | 10.2 µM | Dose-dependent effect | 12.3 µM |
| C=C(C)[C@@H]1CC[C@]2(C(=O)OCCCN3CCCCC3)CC[C@]3(C)[C@H](CC[C@@H]4[C@@]5(C)CCC(=O)C(C)(C)[C@@H]5CC[C@]43C)[C@@H]12 | Dose-dependent effect | 9.5 µM | Dose-dependent effect | 6.6 µM | Dose-dependent effect | 6.3 µM | Dose-dependent effect | 9.5 µM | Dose-dependent effect | 5.7 µM |
| C=C(C)[C@@H]1CC[C@]2(C(=O)O)CC[C@]3(C)[C@H](CC[C@@H]4[C@@]5(C)CCC(=O)C(C)(C)[C@@H]5CC[C@]43C)[C@@H]12 [BETUNOLIC ACID] | Dose-dependent effect | 28.9 µM | Dose-dependent effect | 18.2 µM |  | 17.7 µM | Dose-dependent effect | 25.7 µM | Dose-dependent effect | 13.9 µM |
| C=C(C)[C@@H]1CC[C@]2(C(=O)OCCN(CC)CC)CC[C@]3(C)[C@H](CC[C@@H]4[C@@]5(C)CCC(=O)C(C)(C)[C@@H]5CC[C@]43C)[C@@H]12 | Dose-dependent effect | 14.3 µM | Dose-dependent effect | 12.8 µM | Dose-dependent effect | 11.7 µM | Dose-dependent effect | 15.6 µM | Dose-dependent effect | 10.1 µM |
| C=C(C)[C@@H]1CC[C@]2(C(=O)OCCN3CCN(C(=O)CCCCCCCC)CC3)CC[C@]3(C)[C@H](CC[C@@H]4[C@@]5(C)CCC(=O)C(C)(C)[C@@H]5CC[C@]43C)[C@@H]12 | Dose-dependent effect | > 20 µM | Dose-dependent effect | 17.6 µM | Dose-dependent effect | > 20 µM | Dose-dependent effect | > 20 µM | Dose-dependent effect | > 20 µM |
| COc1cccc2c1C(=O)c1c(O)c3c(c(O)c1C2=O)C[C@@](O)(C(=O)CO)C[C@@H]3O[C@H]1C[C@H](N)[C@H](O)[C@H](C)O1 [DOXORUBICIN] | Dose-dependent effect | 1 µM |  | 1.35 µM | Dose-dependent effect |  | Dose-dependent effect | 1.2 µM | Dose-dependent effect |  |
| C=C(C)[C@@H]1CC[C@]2(C(=O)OCCCCN3CCOCC3)CC[C@]3(C)[C@H](CC[C@@H]4[C@@]5(C)CCC(=O)C(C)(C)[C@@H]5CC[C@]43C)[C@@H]12 | Dose-dependent effect | 6.8 µM | Dose-dependent effect | 8.5 µM | Dose-dependent effect | 5.6 µM | Dose-dependent effect | 5.2 µM | Dose-dependent effect | 7.2 µM |
| C=C(C)[C@@H]1CC[C@]2(C(=O)OCCN3CCN(C(=O)c4cccc(F)c4)CC3)CC[C@]3(C)[C@H](CC[C@@H]4[C@@]5(C)CCC(=O)C(C)(C)[C@@H]5CC[C@]43C)[C@@H]12 | Dose-dependent effect | 7.6 µM | Dose-dependent effect | 5.4 µM | Dose-dependent effect | 4.9 µM | Dose-dependent effect | 6.4 µM | Dose-dependent effect | 6.8 µM |
| C=C(C)[C@@H]1CC[C@]2(C(=O)OCCN3CCN(C(=O)/C=C/c4ccccc4)CC3)CC[C@]3(C)[C@H](CC[C@@H]4[C@@]5(C)CCC(=O)C(C)(C)[C@@H]5CC[C@]43C)[C@@H]12 | Dose-dependent effect | 9.3 µM | Dose-dependent effect | 7.3 µM | Dose-dependent effect | 13.4 µM | Dose-dependent effect | 9.4 µM | Dose-dependent effect | 11 µM |

— ChEMBL document CHEMBL3414513, “Synthesis and biological evaluation of betulonic acid derivatives as antitumor agents” (Eur J Med Chem, 2015)
